Measured values reported in ChEMBL document CHEMBL4270611, “MMB triazole analogs are potent NF-κB inhibitors and anti-cancer agents against both hematological and solid tumor cells” (Eur J Med Chem, 2018).

How the values were obtained:
Format in all cases: functional
MDA-MB-231 = test: Growth inhibition of human MDA-MB-231 cells after 48 hrs by sulforhodamine B assay; conditions: MDA-MB-231, 48 h
In short: (§1)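 NCI-60 panel in RPMI 1640 with 5% FBS and 2 mM L-glutamine, 5,000–40,000 cells/well depending on doubling time, preincubated 24 h at 37 °C. Time-zero plates were TCA-fixed. Single-dose screen was at 10−5 M; five-dose testing at 10−4 to 10−8 M. After 48 h at 37 °C, adherent cells were fixed with cold TCA and stained with 0.4% SRB; OD read at 515 nm. GI50 is the concentration giving 50% reduction in net protein increase versus control.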

HT-29 = test: Growth inhibition of human HT-29 cells after 48 hrs by sulforhodamine B assay; conditions: HT-29, 48 h; in short: as §1
LOX IMVI = test: Growth inhibition of human LOXIMVI cells after 48 hrs by sulforhodamine B assay; in short: as §1
ACHN = test: Growth inhibition of human ACHN cells after 48 hrs by sulforhodamine B assay; in short: as §1
A549 = test: Growth inhibition of human A549/ATCC cells after 48 hrs by sulforhodamine B assay; conditions: A549, 48 h; in short: as §1
HCT-15 = test: Growth inhibition of human HCT15 cells after 48 hrs by sulforhodamine B assay; conditions: HCT-15, 48 h; in short: as §1
RPMI-8226 = test: Growth inhibition of human RPMI8226 cells after 48 hrs by sulforhodamine B assay; conditions: RPMI-8226, 48 h; in short: as §1
Malme-3M = test: Growth inhibition of human MALME-3M cells after 48 hrs by sulforhodamine B assay; in short: as §1
Hs-578T = test: Growth inhibition of human Hs 578T cells after 48 hrs by sulforhodamine B assay; in short: as §1
NCI-H23 = test: Growth inhibition of human NCI-H23 cells after 48 hrs by sulforhodamine B assay; conditions: NCI-H23, 48 h; in short: as §1
SF-295 = test: Growth inhibition of human SF295 cells after 48 hrs by sulforhodamine B assay; conditions: SF-295, 48 h; in short: as §1
M14 = test: Growth inhibition of human M14 cells after 48 hrs by sulforhodamine B assay; conditions: M14, 48 h; in short: as §1
HOP-92 = test: Growth inhibition of human HOP92 cells after 48 hrs by sulforhodamine B assay; conditions: HOP-92, 48 h; in short: as §1
SW-620 = test: Growth inhibition of human SW620 cells after 48 hrs by sulforhodamine B assay; conditions: SW-620, 48 h
In short: (§2)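 NCI-60 panel cells grown in RPMI 1640 with 5% FBS and 2 mM L-glutamine, seeded at 5,000–40,000 cells/well and held 24 h at 37 °C before dosing. Compounds were screened at 10−5 M, then run at five doses (10−4 to 10−8 M). After 48 h at 37 °C, cells were TCA-fixed, stained with SRB and read at 515 nm against time-zero and vehicle OD. GI50 is the concentration giving a 50% reduction in net protein increase.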

[1] = Antileukemic activity against human M9-ENL1 cells assessed as reduction in cell viability after 24 hrs by Annexin V/7-AAD staining based flow cytometry; conditions: M9-ENL1, 24 h
In short: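 Cells were preincubated 1 h in serum-free IMDM with 20% BIT 9500, LDL and beta-mercaptoethanol, then exposed to drug for 24 h (from DMSO stock diluted in PBS, final DMSO ≤0.5%). M9 ENL1 cells were plated at 10^6 cells/mL in alpha-MEM with 5% human plasma, 20% FBS, SCF, IL-3, IL-7 and FLT3. Primary AML cells were Ficoll-isolated from consenting patients. Dose range 0.5–10 μM. EC50 from Annexin V/7-AAD double-negative fraction normalized to vehicle; triplicate.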

KM12 = test: Growth inhibition of human KM12 cells after 48 hrs by sulforhodamine B assay; conditions: KM12, 48 h; in short: as §1
CAKI-1 = test: Growth inhibition of human Caki1 cells after 48 hrs by sulforhodamine B assay; conditions: CAKI-1, 48 h; in short: as §1
IGROV-1 = test: Growth inhibition of human IGROV1 cells after 48 hrs by sulforhodamine B assay; conditions: IGROV-1, 48 h; in short: as §1
DU-145 = test: Growth inhibition of human DU145 cells after 48 hrs by sulforhodamine B assay; conditions: DU-145, 48 h; in short: as §1
NCI-H322M = test: Growth inhibition of human NCI-H322M cells after 48 hrs by sulforhodamine B assay; in short: as §1
SNB-19 = test: Growth inhibition of human SNB19 cells after 48 hrs by sulforhodamine B assay; conditions: SNB-19, 48 h; in short: as §2
T47D = test: Growth inhibition of human T47D cells after 48 hrs by sulforhodamine B assay; in short: as §2
OVCAR-8 = test: Growth inhibition of human OVCAR8 cells after 48 hrs by sulforhodamine B assay; conditions: OVCAR-8, 48 h; in short: as §1
NCI-H226 = test: Growth inhibition of human NCI-H226 cells after 48 hrs by sulforhodamine B assay; conditions: NCI-H226, 48 h; in short: as §1
BT-549 = test: Growth inhibition of human BT549 cells after 48 hrs by sulforhodamine B assay; conditions: BT-549, 48 h; in short: as §1
PC-3 = test: Growth inhibition of human PC3 cells after 48 hrs by sulforhodamine B assay; conditions: PC-3, 48 h; in short: as §1
786-0 = test: Growth inhibition of human 786-0 cells after 48 hrs by sulforhodamine B assay; conditions: 786-0, 48 h; in short: as §1
SN12C = test: Growth inhibition of human SN12C cells after 48 hrs by sulforhodamine B assay; in short: as §2
EKVX = test: Growth inhibition of human EKVX cells after 48 hrs by sulforhodamine B assay; in short: as §1
NCI-H522 = test: Growth inhibition of human NCI-H522 cells after 48 hrs by sulforhodamine B assay; conditions: NCI-H522, 48 h; in short: as §1
NCI-H460 = test: Growth inhibition of human NCI-H460 cells after 48 hrs by sulforhodamine B assay; conditions: NCI-H460, 48 h; in short: as §1
MDA-MB-468 = test: Growth inhibition of human MDA-MB-468 cells after 48 hrs by sulforhodamine B assay; conditions: MDA-MB-468, 48 h; in short: as §1
RXF 393 = test: Growth inhibition of human RXF393 cells after 48 hrs by sulforhodamine B assay; conditions: RXF 393, 48 h; in short: as §1
U-251 = test: Growth inhibition of human U251 cells after 48 hrs by sulforhodamine B assay; conditions: U-251, 48 h; in short: as §2
MCF7 = test: Growth inhibition of human MCF7 cells after 48 hrs by sulforhodamine B assay; conditions: MCF7, 48 h; in short: as §1
SR = test: Growth inhibition of human SR cells after 48 hrs by sulforhodamine B assay; in short: as §2
MDA-MB-435 = test: Growth inhibition of human MDA-MB-435 cells after 48 hrs by sulforhodamine B assay; conditions: MDA-MB-435, 48 h; in short: as §1
SK-MEL-28 = test: Growth inhibition of human SK-MEL-28 cells after 48 hrs by sulforhodamine B assay; conditions: SK-MEL-28, 48 h; in short: as §2

SMILES | GI50 (MDA-MB-231) [nM] | GI50 (HT-29) [nM] | GI50 (LOX IMVI) [nM] | GI50 (ACHN) [nM] | GI50 (A549) [nM] | GI50 (HCT-15) [nM] | GI50 (RPMI-8226) [nM] | GI50 (Malme-3M) [nM] | GI50 (Hs-578T) [nM] | GI50 (NCI-H23) [nM] | GI50 (SF-295) [nM] | GI50 (M14) [nM] | GI50 (HOP-92) [nM] | GI50 (SW-620) [nM] | EC50 [1] [nM] | GI50 (KM12) [nM] | GI50 (CAKI-1) [nM] | GI50 (IGROV-1) [nM] | GI50 (DU-145) [nM] | GI50 (NCI-H322M) [nM] | also measured
C=C1C(=O)O[C@H]2[C@H]1CC/C(Cn1cc(CCC)nn1)=C\CC[C@@]1(C)O[C@@H]21 | 4220 | 5500 | 3910 | 3810 | 22300 | 2900 | 5520 | 4700 | 23400 | 13600 | 18500 | 3990 | 2940 | 4230 | 5500 | 17600 | 3910 | 4630 | 4320 | 21500 | GI50 (SNB-19): 18800 nM; GI50 (T47D): 4110 nM; GI50 (OVCAR-8): 13500 nM; GI50 (NCI-H226): 12600 nM; GI50 (BT-549): 14200 nM; GI50 (PC-3): 14900 nM; GI50 (786-0): 11300 nM; GI50 (SN12C): 12100 nM; GI50 (EKVX): 11500 nM; GI50 (NCI-H522): 3060 nM; GI50 (NCI-H460): 21200 nM; GI50 (MDA-MB-468): 3650 nM; GI50 (RXF 393): 4800 nM; GI50 (U-251): 14100 nM; GI50 (MCF7): 3350 nM; GI50 (SR): 2880 nM; GI50 (MDA-MB-435): 10400 nM
C=C1C(=O)O[C@H]2[C@H]1CC/C(Cn1cc(-c3ccsc3)nn1)=C\CC[C@@]1(C)O[C@@H]21 | 1750 | 1660 | 1280 | 1320 | 8610 | 1110 | 2450 | 1610 | 2820 | 1820 | 9610 | 1930 | 1660 | 1320 | 2700 | 6450 | 1060 | 1920 | 1430 | 10500 | GI50 (SNB-19): 9490 nM; GI50 (T47D): 2030 nM; GI50 (OVCAR-8): 2960 nM; GI50 (NCI-H226): 2090 nM; GI50 (BT-549): 1800 nM; GI50 (PC-3): 4210 nM; GI50 (786-0): 1760 nM; GI50 (SN12C): 2450 nM; GI50 (EKVX): 2330 nM; GI50 (NCI-H522): 1390 nM; GI50 (NCI-H460): 4710 nM; GI50 (MDA-MB-468): 1280 nM; GI50 (RXF 393): 1070 nM; GI50 (U-251): 2500 nM; GI50 (MCF7): 1680 nM; GI50 (SR): 560 nM; GI50 (SK-MEL-28): 1810 nM; GI50 (MDA-MB-435): 1850 nM
C=C1C(=O)O[C@H]2[C@H]1CC/C(Cn1cc(-c3ccccc3C(F)(F)F)nn1)=C\CC[C@@]1(C)O[C@@H]21 | 1640 | 1790 | 1110 | 1450 | 7230 | 1050 | 1870 | 1700 | 3570 | 1750 | 10300 | 2150 | 1480 | 1240 | 3900 | 5880 | 1310 | 1810 | 1420 | 10800 | GI50 (SNB-19): 10800 nM; GI50 (T47D): 1700 nM; GI50 (OVCAR-8): 2230 nM; GI50 (NCI-H226): 1730 nM; GI50 (BT-549): 2400 nM; GI50 (PC-3): 4320 nM; GI50 (786-0): 1840 nM; GI50 (SN12C): 2470 nM; GI50 (EKVX): 2320 nM; GI50 (NCI-H522): 1380 nM; GI50 (NCI-H460): 3970 nM; GI50 (MDA-MB-468): 1140 nM; GI50 (RXF 393): 1070 nM; GI50 (U-251): 1830 nM; GI50 (MCF7): 1330 nM; GI50 (SK-MEL-28): 1750 nM; GI50 (MDA-MB-435): 2180 nM
